This note sets out measurements from ChEMBL document CHEMBL3526048, “In vitro metabolism of rivoglitazone, a novel peroxisome proliferator-activated receptor γ agonist, in rat, monkey, and human liver microsomes and freshly isolated hepatocytes” (Drug Metab Dispos, 2011).

Data set [1] is described as follows: Retention time of the compound by LC-MS/MS analysis. It is filed as physicochemical. A digest of the protocol:
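LC-MS/MS used a YMC-Pack ODS-A column (1.5 × 150 mm, 5 μm) at 30°C, 0.1 ml/min. Mobile phase was water and acetonitrile, each with 0.01% TFA. Gradient: 12→60% B over 30 min, →90% B over 5 min, hold 5 min. Detection was UV 220 nm with positive ESI Q-TOF (capillary 3300 V, cone 45 V), collision energy 20 eV and xenon as collision gas.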

Data set [2] concerns Hepatocyte. As to the kind of experiment: Drug level in rat hepatocytes treated with [14C]-rivoglitazone at 30 uM after 3 hrs by radio-HPLC/LC-MS/MS analysis. It is filed as ADME, cell-based.
Data set [3] is described as follows: Drug level in monkey hepatocytes treated with [14C]-rivoglitazone at 30 uM after 3 hrs by radio-HPLC/LC-MS/MS analysis. The note with it: cynomolgus monkey.
The subject of data set [4] is Hepatocyte. Put plainly: Drug level in human hepatocytes treated with [14C]-rivoglitazone at 30 uM after 3 hrs by radio-HPLC/LC-MS/MS analysis. It is filed as ADME, cell-based. A digest of the protocol: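 Freshly isolated hepatocytes were suspended in HBSS at 2×10^6 viable cells/ml; trypan-blue viability was rat 88%, monkey 91 and 94%, human 66, 73 and 81%. Donors were rat (7 weeks, 170 g) and two male cynomolgus monkeys. Cells were incubated with [¹⁴C]rivoglitazone (30 μM) for 3 h at 37°C under 95% O₂/5% CO₂. Acetonitrile stop, sonication, samples pooled per species, supernatant analysed by radio-HPLC and LC-MS.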

For data set [5], the system named is Liver microsome. Put plainly: Drug level in Sprague-Dawley rat liver microsomes treated with [14C]-rivoglitazone at 20 uM after 2 hrs by radio-HPLC/LC-MS/MS analysis in presence of NADPH-generating system/SAM. It is filed as ADME. The method, boiled down: (§1)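 Pooled male liver microsomes (1 mg/ml protein; rat from 94 Sprague-Dawley, monkey from 8 cynomolgus, human from 23 donors) were incubated with [¹⁴C]rivoglitazone (20 μM). Buffer: 10 mM potassium phosphate (pH 7.4). Cofactors: NADPH-generating system (2 mM NADP⁺, 20 mM G6P, 2 U/ml G6PDH, 10 mM MgCl₂), with or without 2 mM SAM. Incubation 2 h at 37°C with shaking; controls lacked NADPH system and SAM alone. Acetonitrile stop, radio-HPLC plus LC-MS.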

The subject of data set [6] is Hepatocyte. As to the kind of experiment: Drug level in human hepatocytes treated with [14C]-rivoglitazone at 30 uM after 3 hrs by radio-HPLC/LC-MS/MS analysis in presence of NADPH-generating system/SAM. The format is ADME, cell-based.
Data set [7] in a line: Drug level in cynomolgus monkey liver microsomes treated with [14C]-rivoglitazone at 20 uM after 2 hrs by radio-HPLC/LC-MS/MS analysis in presence of NADPH-generating system/SAM. The format is ADME, Macaca fascicularis. The method, boiled down:
as §1

The test system of data set [8] is Hepatocyte (Macaca fascicularis). As to the kind of experiment: Drug level in monkey hepatocytes treated with [14C]-rivoglitazone at 30 uM after 3 hrs by radio-HPLC/LC-MS/MS analysis in presence of NADPH-generating system/SAM. The settings on record: cynomolgus monkey.
Data set [9] concerns Liver microsome. As to the kind of experiment: Drug level in human liver microsomes treated with [14C]-rivoglitazone at 20 uM after 2 hrs by radio-HPLC/LC-MS/MS analysis in presence of NADPH-generating system/SAM. It is filed as ADME. A digest of the protocol: as §1
Background: Microsomes from liver hold many membrane-bound enzymes, among them those of drug oxidation.

The subject of data set [10] is Hepatocyte. As to the kind of experiment: Drug level in rat hepatocytes treated with [14C]-rivoglitazone at 30 uM after 3 hrs by radio-HPLC/LC-MS/MS analysis in presence of NADPH-generating system/SAM. The format is ADME, cell-based.
Data set [11] can be described thus: Drug level in cynomolgus monkey liver microsomes treated with [14C]-rivoglitazone at 20 uM after 4 hrs by radio-HPLC/LC-MS/MS analysis in presence of UDPGA and UDPGA/SAM. It is filed as ADME, Macaca fascicularis. A digest of the protocol:
(§2)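 Pooled male liver microsomes (1 mg/ml; rat from 94 Sprague-Dawley, monkey from 8 cynomolgus, human from 23 donors) were pretreated with alamethicin (50 μg/mg protein, 15 min, ice). Incubation with [¹⁴C]rivoglitazone (20 μM) in 100 mM Tris-HCl (pH 7.5), 10 mM MgCl₂, 5 mM UDPGA, with or without 2 mM SAM, 4 h at 37°C. Controls lacked UDPGA and SAM alone. Radio-HPLC and LC-MS analysis.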

The subject of data set [12] is Liver microsome. Put plainly: Drug level in Sprague-Dawley rat liver microsomes treated with [14C]-rivoglitazone at 20 uM after 4 hrs by radio-HPLC/LC-MS/MS analysis in presence of UDPGA and UDPGA/SAM. It is filed as ADME. A digest of the protocol: as §2
The target of data set [13] is T1, UDP-glucuronosyltransferase 2B7 (Homo sapiens, UniProt P16662).
T1 sequence (P16662 whole entry): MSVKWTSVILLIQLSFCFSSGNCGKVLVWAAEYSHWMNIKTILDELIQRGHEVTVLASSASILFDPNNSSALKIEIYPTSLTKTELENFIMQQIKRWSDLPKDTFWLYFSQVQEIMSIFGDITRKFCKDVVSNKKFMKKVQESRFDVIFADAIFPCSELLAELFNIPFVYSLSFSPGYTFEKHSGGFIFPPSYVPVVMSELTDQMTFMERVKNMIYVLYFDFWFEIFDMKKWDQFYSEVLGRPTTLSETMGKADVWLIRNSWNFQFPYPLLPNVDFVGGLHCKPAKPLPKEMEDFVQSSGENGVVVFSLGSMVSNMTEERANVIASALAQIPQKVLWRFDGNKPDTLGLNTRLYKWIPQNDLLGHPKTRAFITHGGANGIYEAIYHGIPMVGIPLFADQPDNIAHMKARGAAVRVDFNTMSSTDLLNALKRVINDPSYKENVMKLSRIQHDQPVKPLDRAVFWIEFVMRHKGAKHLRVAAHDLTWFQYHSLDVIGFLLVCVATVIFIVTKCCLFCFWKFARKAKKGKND
Put plainly: Activity of human UGT2B7 expressed in microsomes isolated from baculovirus infected insect cell assessed as enzyme-mediated compound formation treated with [14C]-rivoglitazone at 20 uM after 4 hrs by radio-HPLC/LC-MS/MS analysis in presence of NADPH-generating system/SAM. It is filed as ADME.

The subject of data set [14] is Liver microsome. Put plainly: Drug level in human liver microsomes treated with [14C]-rivoglitazone at 20 uM after 4 hrs by radio-HPLC/LC-MS/MS analysis in presence of UDPGA and UDPGA/SAM. It is filed as ADME. The method, boiled down:
as §2

Data set [15] can be described thus: Drug level in monkey hepatocytes treated with [14C]-rivoglitazone at 30 uM after 3 hrs by radio-HPLC/LC-MS/MS analysis in presence of UDPGA and UDPGA/SAM. The settings on record: cynomolgus monkey.
In data set [16] the test system is Hepatocyte. As to the kind of experiment: Drug level in rat hepatocytes treated with [14C]-rivoglitazone at 30 uM after 3 hrs by radio-HPLC/LC-MS/MS analysis in presence of UDPGA and UDPGA/SAM. It is filed as ADME, cell-based.
For data set [17], the system named is Hepatocyte. Put plainly: Drug level in human hepatocytes treated with [14C]-rivoglitazone at 30 uM after 3 hrs by radio-HPLC/LC-MS/MS analysis in presence of UDPGA and UDPGA/SAM. The format is ADME, cell-based.
The target of data set [18] is T2, UDP-glucuronosyltransferase 1A3 (Homo sapiens, UniProt P35503).
T2 sequence (P35503 whole entry): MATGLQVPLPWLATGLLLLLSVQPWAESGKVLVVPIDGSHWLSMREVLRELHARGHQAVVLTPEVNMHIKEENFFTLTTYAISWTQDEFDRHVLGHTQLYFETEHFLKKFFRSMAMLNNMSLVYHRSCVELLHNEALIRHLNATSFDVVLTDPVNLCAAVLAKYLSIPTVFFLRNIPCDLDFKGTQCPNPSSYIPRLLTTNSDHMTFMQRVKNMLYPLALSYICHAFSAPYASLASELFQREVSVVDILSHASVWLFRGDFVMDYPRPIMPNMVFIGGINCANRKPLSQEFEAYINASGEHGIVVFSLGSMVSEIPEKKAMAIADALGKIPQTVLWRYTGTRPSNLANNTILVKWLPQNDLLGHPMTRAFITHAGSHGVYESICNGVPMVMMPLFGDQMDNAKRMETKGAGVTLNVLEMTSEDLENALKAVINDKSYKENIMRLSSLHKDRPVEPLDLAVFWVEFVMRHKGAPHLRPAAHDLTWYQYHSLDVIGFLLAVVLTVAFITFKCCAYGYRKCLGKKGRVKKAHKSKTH
As to the kind of experiment: Activity of human UGT1A3 expressed in microsomes isolated from baculovirus infected insect cell assessed as enzyme-mediated compound formation treated with [14C]-rivoglitazone at 20 uM after 4 hrs by radio-HPLC/LC-MS/MS analysis in presence of NADPH-generating system/SAM. It is filed as ADME.

Data set [19] is described as follows: Drug level in cynomolgus monkey liver microsomes treated with [14C]-rivoglitazone at 20 uM after 2 to 4 hrs by radio-HPLC/LC-MS/MS analysis in presence of NADPH-generating system/SAM and UDPGA/SAM. The format is ADME, Macaca fascicularis.
Data set [20] concerns Liver microsome. As to the kind of experiment: Drug level in human liver microsomes treated with [14C]-rivoglitazone at 20 uM after 2 to 4 hrs by radio-HPLC/LC-MS/MS analysis in presence of NADPH-generating system/SAM and UDPGA/SAM. The format is ADME.
For data set [21], the system named is Liver microsome. Put plainly: Drug level in Sprague-Dawley rat liver microsomes treated with [14C]-rivoglitazone at 20 uM after 2 to 4 hrs by radio-HPLC/LC-MS/MS analysis in presence of NADPH-generating system/SAM and UDPGA/SAM. The format is ADME.

In data set [1], `Cn1c(COc2ccc(CC3SC(=O)NC3=O)cc2)nc2ccc(OS(=O)(=O)O)cc21` (stereo not given) returned a Retention_time of 18.9 min. Besides, the Drug metabolism result (in the data set on Hepatocyte [2]; in [3]; in the data set on Hepatocyte [4]) was “metabolite_detected” in each case.

`COc1ccc2nc(COc3ccc(CC(SC)C(N)=O)cc3)n(C)c2c1` (stereo not given) gave a Retention_time in data set [1] of 20.4 min. Also, the Drug metabolism entry (with Liver microsome [5]; in the data set on Hepatocyte [6]; in [7]; in data set [8]; in the data set on Liver microsome [9]; with Hepatocyte [10]) was “metabolite_detected” throughout.

Consider `COc1ccc2nc(COc3ccc(CC4SC(=O)N([C@@H]5O[C@H](C(=O)O)[C@@H](O)[C@H](O)[C@H]5O)C4=O)cc3)n(C)c2c1` (stereo not given in full), for which the Drug metabolism entry (in data set [11]; in the data set with Liver microsome [12]; in data set [13]; in the data set with Liver microsome [14]; in data set [15]; in the data set with Hepatocyte [16]) was “metabolite_detected” each time. In addition, the Drug metabolism result (in the data set on Hepatocyte [17]; in data set [18]) was “metabolite_detected” each time. Besides, in [1], the Retention_time came to 19.8 min.

As for `COc1ccc2nc(COc3ccc(CC(SC(=O)N[C@@H]4O[C@H](C(=O)O)[C@@H](O)[C@H](O)[C@H]4O)C(=O)O)cc3)n(C)c2c1` (stereo not given in full), the Drug metabolism entry (in data set [11]; in the data set on Liver microsome [12]; in data set [13]; with Liver microsome [14]; in data set [15]; with Hepatocyte [16]) was “metabolite_detected” each time. In addition, the Drug metabolism entry (in the data set with Hepatocyte [17]; in [18]) was “metabolite_detected” throughout. Moreover, in [1], the Retention_time worked out at 17.3 min.

In [1], `COc1ccc2nc(COc3ccc(CC(SSCC(N)C(=O)O)C(=O)O)cc3)n(C)c2c1` (stereo not given) showed a Retention_time of 17.1 min. Moreover, in the data set with Hepatocyte [4], the Drug metabolism result is listed as “metabolite_detected”.

Take `COc1ccc2nc(COc3ccc(CC(SC)C(=O)O)cc3)n(C)c2c1` (stereo not given): the Retention_time in data set [1] worked out at 24.2 min. Further, the Drug metabolism result (in [19]; with Liver microsome [20]; in the data set on Liver microsome [21]) was “metabolite_detected” throughout.
